Test results as given in the EternaBench riboswitch data.

Tested on: MS2 coat protein
Experiment: apparent Kd, MS2 coat protein; higher = weaker binding; RNA-MaP array; FMN 200 µM where present
Method in brief: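 SNAP-549-labelled MS2 coat protein, doubled from 0.7 or 1.5 nM to 3 µM, was titrated over designs transcribed by stalled E. coli RNA polymerase on Illumina sequencing-chip clusters. Titrations were run without and then with constant ligand in 100 mM Tris-HCl pH 7.5, 80 mM KCl, 4 mM MgCl2, BSA, DTT, yeast tRNA and Tween-20. The apparent Kd is the median of filtered per-cluster fits to green signal normalised to red-channel RNA signal and control-cluster median Fmax.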

[1] = designed as: ON switch for flavin mononucleotide, no ligand
[2] = ligand present: flavin mononucleotide, designed as: ON switch for flavin mononucleotide
[3] = designed as: OFF switch for flavin mononucleotide, no ligand
[4] = ligand present: flavin mononucleotide, designed as: OFF switch for flavin mononucleotide

Row | Sequence | apparent Kd [1] [nM] | apparent Kd [2] [nM] | apparent Kd [3] [nM] | apparent Kd [4] [nM]
1 | GUAGCAUACAGAGGAUAUCUAAACCGGAAACGGACAUGAGGAUCACCCAUGUGGCGAAAGCCUAGGGAGAAGGCUGAAUGCUAC | 13.2 | 11.8 | – | –
2 | GUGAACCGUAGGUCGUUGGCUGCACAGGAUAUGAAGGCGUACAUGAGGAUCACCCAUGUUCCCUAUCAGAAGGGUGACAGGAAA | 6.81 | 5.41 | – | –
3 | CUCAUGUUAGGAUAUGCGCUCGACCUAGUGGUCGAGCUCUAGCAGAAGGAACAUGAGGAUCACCCAUGUUUGCA | – | – | 63.3 | 19.6
4 | UCGAUGCUAGGAUAUACGUAUACCUCCACCGUUGAUUCCUCACAUGAGGAUCACCCAUGUAGAAGGAGCAUCUA | – | – | 79.8 | 137
5 | GCCCAGCUAGGAUAUCGCACUGCAGACAUGAGGAUCACCCAUGUGAUGAGGUCUGAAUCCCGAGAAGGAGCAUGGA | – | – | 17.8 | 41.7
6 | GUCGUGUCAGGAUAUACGUUUGUUUCUUUUUUUGUUGUUUAGUAGAAGGGACAUGAGGAUCACCCAUGUUUGUU | – | – | 29.4 | 47.4
7 | AUUGUUAAGGUAGGAUAUAGUAAAAUGAUUUAGUUAGAAGGAUCUCACAUGAGGAUCACCCAUGUAAGAGGAUCACCCAUGUAU | – | – | 11.1 | 9.45
8 | GUGGCCCAGGCACAGGAUAUGUUUCUCGUAACAUGAGGAUCACCCAUGUGCCUAUGAGAUUUAAUGCAGAAGGGUGCACGCCACG | 135 | 18.4 | – | –
9 | CCUCCACAUUAGGAUAUCGUCACAGAAAUGUGACGAGAAGGAAUGACAUGAGGAUCACCCAUGUUAUCGUGAUG | – | – | 21.2 | 54.9
10 | AAGAUCGGAGGAUAUGAAAGGCGUUACAUGAGGAUCACCCAUGUCGGUUUCAUGUUCGUCUCAGAAGGCCGACUCC | – | – | 84.7 | 311
11 | GCGAGCAUACAGAAGGGAUCGUCGUUGCGGCUGUCAGGAUAUGUAGCUUGGCCUAAACAUGAGGAUCACCCAUGUAUAAUGCUA | 66.7 | 24.3 | – | –
12 | CGUCGAUACCAGAAGGACAUGAGGAUCACCCAUGUAGGAUAUGGGUGACCGGGAUGGCAGACAUGGUGCCCGGGCACAUGCGAC | 70 | 9.82 | – | –
13 | AAUAAACUCACAGGAUAUAGCAGAUGUCGCGUGAACUUACAGGCGACGAUGCUAGAAGGGUGACCACAUGAGGAUCACCCAUGU | 1200 | 142 | – | –
14 | ACAUGGAAUACAGGAUAUGUUAGUUUACAGUAGAUUGGUUAUUACUUAACUACAGAAGGGUAAUACAUGAGGAUCACCCAUGUA | 18.4 | 11.8 | – | –
15 | UUUAUAAAUUAGAAGGCAUGAUGAAUUACAAUAGACAUGAGGAUCACCCAUGUGUGUUCAUGUCAUGAGGAUAUAGUCAUAUAU | 17.5 | 9.93 | – | –
16 | GGUUGGCGAGGAUAUACAUGAGGAUCACCCAUGUGGUCCUGUGGCUGGUCUUGACUUUGUAGAAGGCGCGGGUC | – | – | 49.7 | 55.3
17 | GCAGCUAAUGCAGGAUAUCAGCACGUGUAGUGCUGAGAAGGGCACAUGAGGAUCACCCAUGUGAUCAAUUAAUUUUAAUGCUGC | – | – | 29 | 159
18 | UUAAAUCAUGUAGGAUAUGCAUGGCGAAGCUACGCAGAAGGACAUGAGGAUCACCCAUGUUAUAGCGUCCGAUUAAGGAUGCAA | – | – | 91.9 | 216
19 | AUGUGCCUAGGAUAUACAUGAGGAUCACCCAUGUUAACACUGCAAUCAAGUUAAUAUUGUAGAAGGAGGUGUAA | – | – | 27.6 | 27.5
20 | GUCAGCUCGUGAGGAUAUACAACACUGCUUCCGCAGUGUAUUAAGAUCACAUGAGGAUCACCCAUGUAGAAGGCACGAGCUGAU | – | – | 13.7 | 222
21 | CAUCCGAAUGAGAAGGGUCACAUGAGGAUCACCCAUGUGACCUCAUCGAUGACAGGAUAUCAUGGGUGGCAGUGUAAAGUUGGC | – | – | 6.6 | 7.04
22 | GGUCCAGCAUGAGGAUAUGGCACCUUAUUGGUGCCAGAAGGCAUGUCUAUAGACAUGAGGAUCACCCAUGUAAUAAAUUGGACC | – | 43.2 | – | –
23 | CAGGUAGACUGAGGAUAUACAUGACUUAGUCUAUCUAGGUCAUAAACCACAUGAGGAUCACCCAUGUAGAAGGCAGUCUGCCUG | – | – | 17 | 19.8
24 | AAGAAGUGAGGAUAUGCUGCUCGUCACUUGCGUGAUGAGUAGCAGAAGGCACAUGAGGAUCACCCAUGUGGAAA | – | – | 31.3 | 43.1
25 | CCACAUGAGGAUCACCCAUGUGACUUCUGUGGCCCGGUGUUGCAGGAUAUCGCAAGGUUAGUUGACGAGAAGGGCGACGGUGGU | – | – | 31.1 | 102
26 | GGAAAGAUGUUAGGAUAUGGCUUCCCGGUGAAGCCAGAAGGAACAUGAGGAUCACCCAUGUAAAGCGAGUGGCUCUUCUCUGGA | – | – | 18.6 | 65.9
27 | CUGGAUCACGCAGGAUAUUACAUGAGGAUCACCCAUGUCAGGACUGCAAUAUCGUCUCCUCGGUGUGAGAAGGGCGGAAUCAUU | – | – | 15 | 27
28 | GUAUAUCACUUAGGAUAUCUAUAAUUUAUUGAAACAUGAGGAUCACCCAUGUUCAUAAAUUUAUAGGAGAAGGGAGUGAUAUAC | 4.22 | 4.37 | – | –

Row | Sequence | apparent Kd [1] [nM] | apparent Kd [2] [nM] | apparent Kd [3] [nM] | apparent Kd [4] [nM]
29 | AAAAGGCUAGGAUAUACAUGAGGAUCACCCAUGUGUACUGGACAUGCGGUAUGCGUAUGUAGAAGGAGUAUAAA | – | – | 14.4 | 21.6
30 | CGUCGAAAGGCGGGUCCAUCACCACAUGAGGAUCACCCAUGUAAGGAUAUCGGACUCAGAAAGAGCGAGAAGGUACAUAGUUAA | – | – | 6.01 | 6.53
31 | GGAGCCGGUACUGAGGAUAUUCAUAUUAAAACAUGAGGAUCACCCAUGUAGGCCAGAAGGCCUUGGGAGAAGGCAGGCCAGCUCG | 378 | 31.4 | – | –
32 | GGACGUCGCAUUAACAUGAGGAUCACCCAUGUCAAAGGACAUGAGGAUAUGGAUCCUAAUUGGAUCCAGAAGGCAUGGACGUCC | 485 | 35.8 | – | –
33 | CGGGUCUGAGGAUAUCCAUCUUCAUACAUGAGGAUCACCCAUGUUUACCCUUGGGUUCCCGGAGAAGGCAGUUUUC | – | – | 60.9 | 56.4
34 | AACAGGCGUGCCCUGAGUCCACAUGAGGAUCACCCAUGUGAGAGAAGGACCCUCGAGAGAGUUGGGUAGGAUAUCUCCGAUGGG | – | – | 24 | 57.5
35 | CUUUUGUGAGGAUAUUAGUAGUUAAUAAAUAAAAUUACUACUGAGAAGGCACAUGAGGAUCACCCAUGUUCCUC | – | – | 31.5 | 226
36 | CAGUACUGAGGAUAUACAUGAGGAUCACCCAUGUGCCUCAGGUAGGAUACUACCAUUAGUAGAAGGCAGUACUG | – | – | 197 | 37.7
37 | AAUAACAGAGGAUAUACUAUUUUAUGUGUUUAUUGUUUUAAACAUGAGGAUCACCCAUGUAGAAGGCUGAUUGA | – | – | 77.3 | 114
38 | AAAUAAACUAGCAAAAUUUCCUCACAUGAGGAUCACCCAUGUAAGGAUAUCUGUCCUAAAAGGACAGAGAAGGUACGUGCUAGG | – | – | 4.53 | 4.63
39 | CCUAGACAUGAGGAUCACCCAUGUGAGGAUAUGAUGCGAUCGUCGAAAGACGAUAGCAUCAGAAGGCACAUAUG | – | – | 34.4 | 109
40 | GUGGUCAGACAUGAGGAUCACCCAUGUGGAAUAAAUAAGGAGAAGGAUAUGGAAUAUAGGAUAUACCAGAAGGUUUGGUUGGUG | 112 | 116 | – | –
41 | CAGGUAGCUACAGGAUAUACACGUCUGGAUAAACCAGACGAAUAACCCACAUGAGGAUCACCCAUGUAGAAGGGUAGCUGCCUG | – | – | 15.4 | 21.3
42 | UUUGUUUUGCAAGGAUAUGUUUAAUUUUAUUUUCCUUACACAUGAGGAUCACCCAUGUUAUUCUUACAGAAGGUGCGUAAUUUG | – | – | 165 | 166
43 | CUUUUGUGAGGAUAUUAGUAGUAAAUAAAUAAAAUUACUACUGAGAAGGCACAUGAGGAUCACCCAUGUUCCUC | – | – | 33.7 | 317
44 | CUCUUGUCAGGAUAUGCUGCUCGUCACGAAAGUGAUGAGUAGCAGAAGGGACAUGAGGAUCACCCAUGUAAAUA | – | – | 53.7 | 17.5
45 | GUCGGGAUUACAUGAGGAUCACCCAUGUCAGAACGGGCAGUUAGAAGGUGCCAUUAGGGAGAGGGUAAGGAUAUAAUUUUUGGC | 12 | 10.4 | – | –
46 | UUUUAGUAAGGAUAUGCGUAGAUCUCGGAAACGAGAUCUACGCAGAAGGUACAUGAGGAUCACCCAUGUAGAUU | – | – | 17.4 | 22.3
47 | CCAUGACAAAGUCAUGGAUUACGAACAUGAGGAUCACCCAUGUAGGAUAUGCUACUCAAAGAGUAGCAGAAGGACAUGUGUCUU | – | – | 32.9 | 165
48 | GCACUUAGAGUUGAACCGUUUCUAACAUGAGGAUCACCCAUGUAGGAUAUGCUAAUAGUAUUGAAGCAGAAGGACAAUAAGUGC | – | – | 4.59 | 5.01
49 | GGGCCCGGAGGAUAUACAUGAGGAUCACCCAUGUAGGGCCCGGGUAUUCCCGGGUUUUGUAGAAGGCCGGGCCC | – | – | – | 30.1
50 | AAAUAAACUACCAAAAUAUCCUCACAUGAGGAUCACCCAUGUCAGGAUAUUUGUCCUAAAAGGACAGAGAAGGGACGUGGUAGA | – | – | 5.63 | 10.7
51 | GUAGCAUACCGAGGAUAUUCAUACCCGAAAGGGACAUGAGGAUCACCCAUGUGGCGAAAGCCUUGGGAGAAGGCGGAAUGCUAC | 580 | 24.4 | – | –
52 | AAGGAGUAAGGAUAUGCUGCUCGUCACUUGCGUGAUGAGUAGCAGAAGGUACAUGAGGAUCACCCAUGUAAAAA | – | – | 24.5 | 18.3
53 | GGCAGCGGACAAGGAUAUAAGACGCAGACCAAAUUAGAAGGUGUCAUCUGGCAAUGCGAAAGCAGACAUGAGGAUCACCCAUGU | 68.8 | 61.7 | – | –
54 | UGUUGUAUUACAGGAUAUCUAUUAGUUUUAUUUAGAGAAGGGUAUUCACAUGAGGAUCACCCAUGUAUAUACGAGGAAGUUGUG | 57.8 | 60.3 | – | –
55 | AAUAUAGAGCUGGUCUCAUAAUAAACAUGAGGAUCACCCAUGUAGGAUAUCAGCACGAUAAGUGCUGAGAAGGACAUCCAGCUC | – | – | 21.4 | 47
